Results: ChEMBL document CHEMBL1122117, “Pyridazinones. 1. Synthesis and antisecretory and antiulcer activities of thio amide derivatives” (1982)

Assays:
Rattus norvegicus [1] = assay: Inhibition of gastric antisecretory activity in the pylorus-ligated rat at a dose of 100 mg/kg administered intraduodenally; type: functional; details: Stomach, route intraduodenal
Method in brief: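 Shay pylorus-ligated rats, fasted, six per group, ligated under ether. A single intraduodenal dose of 100 mg/kg was given in 1% carboxymethylcellulose, against a vehicle control. The stomach was removed 7 h later, juice volume measured, and free acid titrated with 0.1 N NaOH to pH 3.0 as hourly output. Results are given as percent inhibition versus control.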

Rattus norvegicus [2] = assay: Effective dose required for gastric antisecretory activity in the pylorus-ligated rat after intraduodenal administration.; type: functional; details: Stomach
Method in brief: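 Pylorus ligated under ether in fasted rats, six per group. Test agents were given intraduodenally at several dose levels in 1% carboxymethylcellulose, with a vehicle control group. After 7 h the gastric juice volume was measured and titrated with 0.1 N NaOH to pH 3.0 for free acid, as hourly output per rat. ED50 was calculated.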

Rattus norvegicus [3] = assay: Antiulcer activity in male Donry rat for 50% inhibition of aspirin induced gastric lesions after intraduodenal administration.; type: functional; details: Stomach
Method in brief: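 Aspirin ulcer model. Male Donryu rats of 200–220 g were food-deprived 24 h, ten per group, pylorus-ligated, then dosed intraduodenally. Ten min later they received oral aspirin 100 mg/kg in 1% carboxymethylcellulose. At 7 h the summed lengths of glandular lesions gave the ulcer index (mm). ED50 by Litchfield–Wilcoxon.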

Rattus norvegicus [4] = assay: Antiulcer activity as dose required to inhibit 50% gastric juice secretions in male Wistar rats after intraduodenally administration.; type: functional; details: intraduodenal
Rattus norvegicus [5] = assay: Antiulcer activity in male Wistar rats for 50% inhibition of stress induced gastric lesions after peroral administration.; type: functional; details: Stomach, po
Method in brief: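 Stress ulcer model. Male Wistar rats of 200–220 g, ten per group, were dosed orally, then immobilized in a stress cage and immersed in a water bath. The stomach was removed 7 h later and summed lesion lengths gave the ulcer index (mm). ED50 by Litchfield–Wilcoxon.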

Rattus norvegicus [6] = species on record: Rattus norvegicus; assay: animal or person; details: Stomach, intraduodenal
Rattus norvegicus [7] = species on record: Rattus norvegicus; assay: animal or person; details: Stomach, intraduodenal; remark: listed apart in the source
Rattus norvegicus [8] = assay: Percent inhibition of gastric antisecretory activity in the pylorus-ligated rat at a dose of 100 mg/kg administered intraduodenally; type: functional; details: Stomach, route intraduodenal
Method in brief: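 Fasted rats in groups of six, pylorus ligated under ether anaesthesia (Shay method); compound in 1% carboxymethylcellulose, or vehicle alone, given intraduodenally at 100 mg/kg. Stomach removed 7 h after abdominal closure. Gastric juice volume measured, and free acid titrated with 0.1 N NaOH to pH 3.0. Hourly free-acid output per rat expressed as percent inhibition versus vehicle controls.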

| Compound | inhibition in vivo at 100 mg/kg (Rattus norvegicus [1]) | ED50 (Rattus norvegicus [2]) | other results |
| --- | --- | --- | --- |
| Cc1ccc(=O)n(CCC(N)=O)n1 | -2.9% |  |  |
| N=C(S)Cn1nc(-c2ccccc2)ccc1=O | 5.5% |  |  |
| Cc1ccc(=O)n(CCCC(=N)S)n1 | 36.3% | > 100 mg/kg |  |
| N=C(S)CCN1N=C(c2ccccc2)CCC1=O | 38.2% | > 100 mg/kg |  |
| C/N=C(\S)CCn1nc(-c2ccccc2)ccc1=O | 68.2% | 58.5 mg/kg | ED50 (Rattus norvegicus [3]): 66.3 mg/kg; ED50 (Rattus norvegicus [4]): 50.1 mg/kg; ED50 (Rattus norvegicus [5]): 28.3 mg/kg |
| Cc1cc(=O)n(CCC(=N)S)nc1-c1ccccc1 | 32% | > 100 mg/kg |  |
| CC(CN1N=C(c2ccccc2)CCC1=O)C(=N)S (stereo not drawn) | 28.2% |  |  |
| N=C(S)CCCCCn1nc(-c2ccccc2)ccc1=O | 91.4% | 23.3 mg/kg | ED50 (Rattus norvegicus [3]): 18.2 mg/kg; ED50 (Rattus norvegicus [4]): 9.2 mg/kg; ED50 (Rattus norvegicus [5]): 10.2 mg/kg |
| Cc1ccc(=S)n(CCC(=N)S)n1 | 48.5% | 100 mg/kg |  |
| COc1ccc2cc(-c3ccc(=O)n(CCC(=N)S)n3)ccc2c1 | 48.9% | 100 mg/kg |  |
| CC(Cn1ncccc1=O)C(=N)S (stereo not drawn) | 40.3% | > 100 mg/kg |  |
| N#CCCn1nc(-c2ccccc2)ccc1=O | 10.1% |  |  |
| Cc1ccc(=O)n(CC(C)C(=N)S)n1 (stereo not drawn) | 30.2% | > 100 mg/kg |  |
| N=C(S)CCCCCN1N=C(c2ccccc2)CCC1=O | 48.5% | 100 mg/kg |  |
| O=c1ccc(-c2ccccc2)nn1CCC(=S)N1CCCC1 | 38.2% | > 100 mg/kg |  |
| C/N=C(\S)C(C)Cn1ncccc1=O (stereo not drawn) | 50.2% | 100 mg/kg | ED50 (Rattus norvegicus [3]): 68.5 mg/kg; ED50 (Rattus norvegicus [4]): 40 mg/kg; ED50 (Rattus norvegicus [5]): > 50 mg/kg |
| CN(C)C(=S)CCCCCn1nc(-c2ccccc2)ccc1=O | 58.2% | 100 mg/kg |  |
| N=C(S)CCCCCCn1nc(-c2ccccc2)ccc1=O | 33.9% | > 100 mg/kg |  |
| Cc1ccc(=O)n(CC(=N)S)n1 | 31.5% | > 100 mg/kg |  |
| C/N=C(/S)CCCCCn1nc(-c2ccccc2)ccc1=O | 92.3% | 25.2 mg/kg | ED50 (Rattus norvegicus [3]): 45.5 mg/kg; ED50 (Rattus norvegicus [4]): 15 mg/kg; ED50 (Rattus norvegicus [5]): 18.3 mg/kg |
| N=C(S)CCn1nc2c(cc1=O)CCc1ccccc1-2 | 1.6% |  |  |
| C/N=C(\S)CC(C)n1ncccc1=O (stereo not drawn) | 42.7% | > 100 mg/kg |  |
| CN1[C@@H]2CC[C@H]1C[C@@H](OC(=O)C(CO)c1ccccc1)C2.O=S(=O)(O)O (stereo partly drawn) [ATROPINE SULFATE] |  |  | ED50 (Rattus norvegicus [6]): 1.1 mg/kg; ED50 (Rattus norvegicus [7]): 0.9 mg/kg; ED50 (Rattus norvegicus [3]): 4.5 mg/kg |

| Compound | inhibition in vivo at 100 mg/kg (Rattus norvegicus [1]) | ED50 (Rattus norvegicus [2]) | other results |
| --- | --- | --- | --- |
| CC(CC(=N)S)n1ncccc1=O (stereo not drawn) | 38.8% | > 100 mg/kg |  |
| CC(Cn1nc(-c2ccccc2)ccc1=O)C(=N)S (stereo not drawn) | 86.4% | 28.1 mg/kg | ED50 (Rattus norvegicus [3]): 35 mg/kg; ED50 (Rattus norvegicus [4]): 18.2 mg/kg; ED50 (Rattus norvegicus [5]): 36.1 mg/kg |
| N=C(S)CCCCn1nc(-c2ccccc2)ccc1=O | 33.8% | > 100 mg/kg |  |
| CCOC(=O)CCn1nc(-c2ccccc2)ccc1=O | 6.3% |  |  |
| NC(=O)CCn1nc(-c2ccccc2)ccc1=O | -2.8% |  |  |
| COc1ccc(-c2ccc(=O)n(CCC(=N)S)n2)cc1 | 20.7% | > 100 mg/kg |  |
| N=C(S)CCN1N=C(c2cccs2)CCC1=O | 58.5% | 77.3 mg/kg |  |
| CC1=NN(CCC(=N)S)C(=O)CC1 | 34.8% | > 100 mg/kg |  |
| CC1=NN(C(C)CC(=N)S)C(=O)CC1 (stereo not drawn) | 17.4% |  |  |
| Cc1ccc(=O)n(CCCCCCC(=N)S)n1 | 29.5% | > 100 mg/kg |  |
| N=C(S)CCn1nc(-c2ccc(Cl)c(Cl)c2)ccc1=O | 55.8% | 78.1 mg/kg |  |
| CNC(=O)CCn1nc(-c2ccccc2)ccc1=O | 3.5% |  |  |
| N=C(S)CCn1ncccc1=O | 28.8% | > 100 mg/kg |  |
| N=C(S)CCn1nc(-c2ccccc2)ccc1=S | 62.3% | 73.4 mg/kg |  |
| N=C(S)CCCn1nc(-c2ccccc2)ccc1=O | 75.6% | 31.9 mg/kg | ED50 (Rattus norvegicus [3]): 38 mg/kg; ED50 (Rattus norvegicus [4]): 15.5 mg/kg; ED50 (Rattus norvegicus [5]): 10.5 mg/kg |
| Cc1ccc(-c2ccc(=O)n(CCC(=N)S)n2)cc1 | 18.2% |  |  |
| Cc1ccc(=O)n(C(C)CC(=N)S)n1 (stereo not drawn) | 32.5% | > 100 mg/kg |  |
| Cc1ccc(=O)n(CCCCCC(=N)S)n1 | 36.6% | > 100 mg/kg |  |
| O=c1ccc(-c2ccccc2)nn1CC/C(S)=N/CO |  |  | inhibition in vivo at 100 mg/kg (Rattus norvegicus [8]): 5.1% |
| N=C(S)CCCCCCN1N=C(c2ccccc2)CCC1=O | 68.3% | 58.8 mg/kg | ED50 (Rattus norvegicus [3]): 72.3 mg/kg; ED50 (Rattus norvegicus [4]): 24.8 mg/kg; ED50 (Rattus norvegicus [5]): 23 mg/kg |
| N=C(S)CCn1nc(-c2ccc(Cl)cc2)ccc1=O | 42.5% | > 100 mg/kg |  |
| O=c1cccnn1CCC(=S)N1CCCC1 | 29.7% | > 100 mg/kg |  |
| CN/C(=N\CCSCc1nc[nH]c1C)NC#N [CIMETIDINE] |  |  | ED50 (Rattus norvegicus [6]): > 100 mg/kg; ED50 (Rattus norvegicus [5]): 43.2 mg/kg |

| Compound | inhibition in vivo at 100 mg/kg (Rattus norvegicus [1]) | ED50 (Rattus norvegicus [2]) | other results |
| --- | --- | --- | --- |
| Cc1ccc(=O)n(CCC(=N)S)n1 | 73.9% | 43.2 mg/kg | ED50 (Rattus norvegicus [3]): > 100 mg/kg; ED50 (Rattus norvegicus [4]): 51.3 mg/kg; ED50 (Rattus norvegicus [5]): > 50 mg/kg |
| O=C(O)CCn1nc(-c2ccccc2)ccc1=O | 26.1% |  |  |
| CN(C)C(=S)CCn1nc(-c2ccccc2)ccc1=O | 46% |  |  |
| Cc1cc(-c2ccccc2)nn(CCC(=N)S)c1=O | 60.2% | 66.7 mg/kg | ED50 (Rattus norvegicus [3]): 73.1 mg/kg; ED50 (Rattus norvegicus [4]): 32 mg/kg; ED50 (Rattus norvegicus [5]): > 50 mg/kg |
| Cc1ccc(=O)n(CCCCC(=N)S)n1 | 29.5% | > 100 mg/kg |  |
| N=C(S)CCn1ncccc1=S | 50% | 100 mg/kg |  |
| N=C(S)CCCCN1N=C(c2ccccc2)CCC1=O | 50.2% | 100 mg/kg |  |
| N=C(S)CCn1[nH]c(=O)ccc1=O | -13.4% |  |  |
| N=C(S)CCn1nc(-c2cccs2)ccc1=O | 50.2% | 100 mg/kg |  |
| N=C(S)CCN1N=C(c2ccc(Cl)cc2)CCC1=O | 43.1% | > 100 mg/kg |  |
| Cc1ccc(=O)n(CCC#N)n1 | -0.2% |  |  |
| CC1=NN(CC(C)C(=N)S)C(=O)CC1 (stereo not drawn) | 15.6% |  |  |
| C/N=C(\S)CCn1ncccc1=O | 30.7% | > 100 mg/kg |  |
| N=C(S)CCn1ncc2ccccc2c1=O | 58.3% | 90.1 mg/kg |  |
| N=C(S)CCN1N=C(c2ccc(Cl)c(Cl)c2)CCC1=O | 47.2% | > 100 mg/kg |  |
| N=C(S)CCn1nc(-c2ccccc2)ccc1=O | 53.7% | 87.3 mg/kg | ED50 (Rattus norvegicus [3]): 53.5 mg/kg; ED50 (Rattus norvegicus [4]): 23.2 mg/kg; ED50 (Rattus norvegicus [5]): 34.5 mg/kg |
| CC(Cn1ncccc1=S)C(=N)S (stereo not drawn) | -1% |  |  |
| N=C(S)CCCN1N=C(c2ccccc2)CCC1=O | 50.3% | 100 mg/kg |  |
| CC(CC(=N)S)N1N=C(c2ccccc2)CCC1=O (stereo not drawn) | 9.2% |  |  |
| CC/N=C(\S)CCn1nc(-c2ccccc2)ccc1=O | 50.3% | 100 mg/kg |  |
| N=C(S)CCn1nc(-c2ccccc2)c2ccccc2c1=O | 73.3% | 66.5 mg/kg |  |
| CC(CC(=N)S)n1nc(-c2ccccc2)ccc1=O (stereo not drawn) | 15.5% |  |  |
